The values below come from paper PMC9049676 (RSC Advances, 2020).

Holding throughout (format): cell-based, human
In one assay the test system is HL-7702. Kind of assay: MTT cytotoxicity assay, normal liver cell line HL-7702. The conditions noted are these: read-out: IC50 HL-7702, cells treated for 24 h. In a few lines: (§1)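 Tumour lines and the normal liver line HL-7702 came from the Shanghai Cell Bank. Cells were cultured in RPMI 1640 or DMEM with 10% FBS and 1% streptomycin at 37 °C, 5% CO2. Cells were exposed to test compounds, and viability was read by MTT reduction to derive IC50. Cisplatin was run as reference control.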

The test system of another assay is NCI-H460. The experiment in a line: MTT cytotoxicity assay, NCI-H460. Conditions: read-out: IC50 NCI-H460, cells treated for 24 h. The gist of the method:
as §1

Another assay concerns T24. The experiment in a line: MTT cytotoxicity assay, T24. Conditions: read-out: IC50 T24, cells treated for 24 h. In a few lines: as §1
The test system of a further assay is Hep-G2. The experiment in a line: MTT cytotoxicity assay, Hep-G2. The conditions noted are these: read-out: IC50 Hep-G2, cells treated for 24 h. The gist of the method: as §1

For the molecule `N.N.[Cl][Pt][Cl]` [Cisplatin], the IC50 in the assay with HL-7702 was 13.4 ± 1.56 µM; with NCI-H460, 11.7 ± 2.26 µM; with T24, 22.9 ± 0.93 µM; in the assay on Hep-G2, 19.6 ± 1.39 µM.
